# Screens: PubChem, several laboratories
# Jurkat NFkB inh – lowers PMA/ionomycin-induced NF-kB signal in Jurkat cells; PMA/ionomycin-induced NF-kB luciferase reporter, luminescence; inhibition, % at 4 µM; 0.53% of 330,000 active; AID 435003; in the data active means inhibition above about 50%
# Gli-Sufu block – Gli-Sufu pathway antagonism. inhibition, % at 5 µM. 0.74% of 340,000 active. Sufu-KO-LIGHT fibroblasts, Gli luciferase reporter luminescence;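 active means inhibition above about 55%, limit read from the data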
# GalR3 antag – human GalR3 antagonism | O60755 | HEK293 GalR3-CNG cAMP membrane potential fluorescence; galR3 body fused to GalR1 C-terminus | inhibition, % at 3 µM | 0.44% of 360,000 active | AID 651719;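 active means inhibition above the screen-wide average plus 3 SD, cut at about 13% in these data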;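 further: forskolin and galanin both at EC90 stimulate the cells; cAMP rise reported by CNG channel membrane potential dye signal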
# Target sequence (O60755 1-299 limits assumed): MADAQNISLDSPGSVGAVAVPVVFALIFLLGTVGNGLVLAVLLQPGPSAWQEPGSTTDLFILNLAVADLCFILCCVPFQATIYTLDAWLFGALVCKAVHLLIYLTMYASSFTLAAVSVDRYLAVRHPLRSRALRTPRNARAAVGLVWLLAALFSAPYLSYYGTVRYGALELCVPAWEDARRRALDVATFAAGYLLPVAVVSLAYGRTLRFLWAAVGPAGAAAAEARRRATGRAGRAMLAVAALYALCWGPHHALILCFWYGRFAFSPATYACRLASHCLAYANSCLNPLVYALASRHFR
# NR2E3 ag-1 – activates human NR2E3 receptor; Q9Y5X4; inhibition of corepressor binding, % at 3.98 µM; 0.35% of 360,000 active; CHO-S Gal4-NCOR/VP16-NR2E3 two-hybrid, luciferase;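 active means inhibition above the mean of all tested compounds plus 3 SD, cut at about 70% in these data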;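 further: higher means lower luciferase signal from less NR2E3 corepressor binding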
# Target sequence (Q9Y5X4 whole entry, looked up, the tested form may be a part): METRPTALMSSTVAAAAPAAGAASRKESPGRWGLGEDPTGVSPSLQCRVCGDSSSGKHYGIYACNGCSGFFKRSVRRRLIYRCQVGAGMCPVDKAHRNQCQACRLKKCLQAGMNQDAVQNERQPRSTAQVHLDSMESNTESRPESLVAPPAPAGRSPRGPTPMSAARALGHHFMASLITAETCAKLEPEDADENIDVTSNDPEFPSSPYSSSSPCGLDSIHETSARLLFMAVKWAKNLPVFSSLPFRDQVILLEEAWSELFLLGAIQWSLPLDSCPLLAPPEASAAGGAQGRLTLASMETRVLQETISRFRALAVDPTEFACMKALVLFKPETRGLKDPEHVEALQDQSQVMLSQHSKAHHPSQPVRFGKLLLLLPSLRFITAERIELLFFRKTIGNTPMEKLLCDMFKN
# NR2E3 ag-2 – activates human photoreceptor nuclear receptor NR2E3. 0.12% of 320,000 active. GST-NR2E3/biotin-RetCOR TR-FRET, 1536-well. AID 2300. Q9Y5X4. inhibition of corepressor binding, % at 4.78 µM;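 active means percent inhibition above the cutoff of mean plus 3 SD of all tested compounds, set per screening campaign, cut at about 20% in these data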
#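 System: GST-NR2E3 and biotin-RetCOR proteins; probe or stimulus: 7 nM biotin-RetCOR; doses: compound at 4.8 µM, single dose; schedule: Compound–protein incubation for 5 h at 4 °C; detection: time-resolved FRET; read-out: percent inhibition; controls: biotin wells as high control, 0.6% DMSO wells as low control; format: 1536-well plates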
# 697 NFkB inh – lowers PMA/ionomycin-induced NF-kB signal in 697 B cells; 697 B-cell NF-kB luciferase reporter, 16 h; inhibition, % at 4 µM; 0.33% of 330,000 active; AID 435022; in the data active means inhibition above about 35%
# Gli antag conf – Gli-SUFU antagonism confirmation, single concentration. shares compounds with Gli-Sufu block. Sufu-KO-LIGHT cells, Gli luciferase reporter, luminescence. inhibition, % at 5 µM. 40% of 2,500 active. AID 602428;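 active means mean inhibition at 5 µM reaching about 45%, limit read from the data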
# Gli cytotox – counter-screen for Gli-SUFU antagonists: cytotoxicity; shares compounds with Gli-Sufu block; Sufu-KO-LIGHT cells cytotoxicity, ATP luminescence; cytotoxicity, % at 5 µM; 32% of 2,500 active;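 active means mean cytotoxicity at 5 µM above about 25%, limit read from the data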;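 further: cells exposed to compound overnight for roughly 16 to 18 hours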
# Wnt3a cs – counter-screen for Gli-SUFU antagonists: Wnt3a reporter inhibition; shares compounds with Gli-Sufu block; 20% of 2,500 active; Wnt-LIGHT cells, Wnt3a-driven luciferase reporter, luminescence; inhibition, % at 6.25 µM;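 active means mean inhibition above about 25%, limit read from the data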
# A number is an active result; 0 = inactive; - = not tested or not shown; ! = not confirmed by another sample. In the library only some 1.8% were active in any assay of this set; here they are far more common.
SMILES,Jurkat NFkB inh,Gli-Sufu block,GalR3 antag,NR2E3 ag-1,NR2E3 ag-2,697 NFkB inh,Gli antag conf,Gli cytotox,Wnt3a cs
CCOC(=O)c1ccc2c(c1)n(CC)c(/C=C/Nc1ccccc1)[n+]2CC,0,0,0,0,0,0,52.6,33.8,0
CS(=O)(=O)N1CCCC(C(=O)N2CCc3ccccc3C2)C1 (stereo not drawn),0,0,0,0,0,0,0,0,0
COc1ccc(-c2cn(-c3ccc(Cl)cc3)c3[n+]2CCCCC3)cc1,0,80.5,0,0,0,0,78.5,31.0,0
COCc1cc(N2CCN(C(=O)OC(C)(C)C)C[C@H]2C)ccc1N1CC[C@@H](O)C1,-,-,0,-,-,-,-,-,-
Cc1cc(C)n2c(SCCC(C)C)nnc2n1,0,63,0,0,0,0,0,0,0
O=C(O)CN1C(=O)COc2ccc(S(=O)(=O)N3CCCCCC3)cc21,0,0,0,0,0,0,-,-,-
Cc1nc2ccc(S(=O)(=O)NCC(=O)NCCN3CCCCCC3)cc2s1,0,83.0,0,0,0,0,0,0,0
COc1ccc(/C=C/C(=O)c2cc(F)ccc2OC(=O)c2ccc(OC)c(OC)c2)cc1OC,0,0,0,0,0,0,-,-,-
CCOC(=O)C1=C(C(=O)OCC)C2N(Cc3ccc(Br)cc3)c3ccccc3[C@@]23C[C@@H](C(=O)OC)N(S(=O)(=O)c2ccc(C(F)(F)F)cc2)C3=N1 (stereo partly drawn),-,-,0,-,-,-,-,-,-
Nc1ccn([C@@H]2O[C@H](C(=O)N[C@H](Cc3ccccc3)C(=O)N3CCC(F)(F)CC3)[C@@H](O)[C@H]2O)c(=O)n1,-,-,0,-,-,-,-,-,-
C[C@H](CO)N1C[C@H](C)[C@@H](CN(C)C(=O)Cc2cccnc2)Oc2ncc(C#CCc3ccccc3)cc2C1=O,-,-,0,-,-,-,-,-,-
Cc1cc(C[n+]2cc(Br)ccc2N)c2ncccc2c1,0,0,0,0,0,0,53.0,34.4,0
CC(=O)Nc1cccc(C(=O)OCc2ccc([N+](=O)[O-])cc2)c1,0,63,0,0,0,0,0,0,0
CCOC(=O)c1oc2ccccc2c1NC(=O)CCl,0,0,0,0,0,0,-,-,-
Cc1csc(=O)n1CCC(=O)OCC(=O)Nc1cccc(C#N)c1,0,0,0,0,0,0,-,-,-
CCOC(=O)c1ccc(NC(=O)CSc2nnc(CNC(=O)c3c(F)cccc3Cl)o2)cc1,0,0,0,0,0,0,-,-,-
C[C@H](CO)N1C[C@H](C)[C@@H](CN(C)C(=O)Nc2ccc3c(c2)OCCO3)OCc2cn(nn2)CCCC1=O,-,-,0,-,-,-,-,-,-
CSCCC(c1nc2ccccc2[nH]1)n1c(/C=C/c2ccc(Cl)cc2)nc2ccccc21 (stereo not drawn),-,-,0,-,-,-,-,-,-
CCOC(=O)c1sc(N)c(C(=O)OC)c1C,0,0,0,0,0,0,-,-,-
Cc1ccc(S(=O)(=O)N2C[C@@H]3CCCC[C@@H]3[C@@H](C)[C@H]2c2cn(Cc3ccccc3)c3ncccc23)cc1,-,78,0,0,-,0,86,40,33
O=C1CCN(CCc2ccccc2)CCN1[C@H](CSc1ccccc1)Cc1ccccc1,0,62,0,0,0,0,0,0,0
COc1cc(/C=N/NC(=O)c2ccncc2)ccc1OC(C)=O,0,58.4,0,0,0,0,0,0,0
COc1ccc(-n2nnnc2SCC(=O)Nc2nnc(C)s2)cc1,0,58.5,0,0,0,0,0,0,0
COC(=O)c1cc2c(c3c4ccccc4n(S(=O)(=O)c4ccc(OC)cc4)c13)C(=O)N(Cc1ccc(C(F)(F)F)cc1)C2,-,-,0,-,-,-,-,-,-
COc1ccccc1CCNC(=O)c1cc(-c2ccncc2)nc2ccc(Br)cc12,-,67,0,0,-,-,0,25,0
SMILES,Jurkat NFkB inh,Gli-Sufu block,GalR3 antag,NR2E3 ag-1,NR2E3 ag-2,697 NFkB inh,Gli antag conf,Gli cytotox,Wnt3a cs
CCOC(=O)c1sc2nc3c(cc2c1N)COC(C)(C)C3,0,0,0,0,0,0,-,-,-
CC(C)NCC(O)COC1CCC(C(C)(C)C)CC1 (stereo not drawn),0,69.8,0,0,0,0,0,0,0
O=C(NCc1ccccc1)[C@@H]1CCCN1C(=O)[C@H]1CCCN1C(=O)c1cccs1,-,-,0,-,-,-,-,-,-
CC(=O)N1CCCc2cc(S(=O)(=O)N3CCCC(C(=O)NCc4ccccc4)C3)ccc21 (stereo not drawn),0,0,0,0,0,0,0,0,0
COc1cc(C2C3=C(COC3=O)Oc3cc4c(cc32)OCO4)cc(OC)c1OC (stereo not drawn),-,56,0,0,-,-,57,57,0
COc1ccc(-n2cc(-c3ccc(OC(F)F)cc3)[n+]3c2CCCCC3)cc1,0,81.4,0,0,0,0,82.9,32.6,0
CCOc1cc(/C=C2\CN(C)C/C(=C\c3ccc(O)c(OCC)c3)C2=O)ccc1O,0,0,0,0,0,0,-,-,-
CCN1C(=O)CCN(C2CCCC2)c2nc(Nc3ccc(C(=O)NC4CCN(C)CC4)cc3OC)ncc21,-,71.5,0,0,-,-,60.4,0,0
Cc1cccc[n+]1CCCCCCCCCC[n+]1ccccc1C,0,0,0,0,0,0,-,-,-
CCOC(=O)CC1(Cc2ccccc2)Oc2ccccc2O1,-,-,0,-,-,-,-,-,-
CCOC(=O)c1ccc(NC(=O)CSc2nnc(CNC(=O)c3ccccc3F)o2)cc1,0,96,0,0,0,0,0,0,0
Cc1cc2cc(CCNC(=O)c3ccc(Br)o3)c(=O)[nH]c2cc1C,0,96,0,0,0,0,0,0,29
CN(C)Cc1c(C(=O)N/N=C/c2ccccc2OCc2c(F)cccc2Cl)nnn1-c1nonc1N,0,0,0,0,0,0,-,-,-
C[C@H](NC(=O)[C@@H]1CCC(=O)N1Cc1ccco1)c1ccccc1,0,68,0,0,0,0,0,0,0
COc1cccc(C(=O)NCCN2CCN(c3ccc(Cl)cc3)CC2)c1,0,0,-,0,0,0,0,0,0
CCOC(=O)CSC1=C(C#N)C(c2ccc(Cl)cc2)CC(=O)N1 (stereo not drawn),0,0,0,0,0,0,-,-,-
CCCN1CCC(=O)N([C@H](CSc2ccc(OC)cc2)Cc2ccccc2)CC1,0,0,0,0,0,0,48,0,0
CNC(=O)C(=O)Nc1cc2c3c(c1)CCN3C(=O)CC2,0,96,0,0,0,0,0,0,0
O=C(Nc1ccc(Oc2cccc3ccccc23)cc1)c1ccco1,0,97,0,0,0,0,0,0,0
CC(=O)c1ccc(OCC(=O)N2CCCC2c2ccc3c(c2)OCCCO3)cc1 (stereo not drawn),0,0,0,0,-,0,-,-,-
